Experimental data published in ChEMBL document CHEMBL1255526, “Fused tricyclic pyrrolizinones that exhibit pseudo-irreversible blockade of the NK1 receptor” (Bioorg Med Chem Lett, 2010).

Experiments:
Meriones unguiculatus [1] = assay: Inhibition of GR-73632-induced foot tapping in Mongolian gerbil at 3 mg/kg after 24 hrs; format: functional
In short: (§1)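 Gerbils given antagonist at the dose and pretreatment time shown (1 mg/kg at 1 h, 3 mg/kg at 24 h); foot tapping then induced with the NK1 agonist GR73632. Read-out is % inhibition of tapping; ED50 or ID50 from dose–response.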

Meriones unguiculatus [2] = species on record: Meriones unguiculatus; assay: Inhibition of GR-73632-induced foot tapping in Mongolian gerbil after 24 hrs; format: functional; conditions: read-out: ED50; in short: as §1
[3] = molecular target: T1, Nuclear receptor subfamily 1 group I member 2 (Homo sapiens, UniProt O75469); assay: Inhibition of human PXR induction
T1 sequence (O75469 whole entry): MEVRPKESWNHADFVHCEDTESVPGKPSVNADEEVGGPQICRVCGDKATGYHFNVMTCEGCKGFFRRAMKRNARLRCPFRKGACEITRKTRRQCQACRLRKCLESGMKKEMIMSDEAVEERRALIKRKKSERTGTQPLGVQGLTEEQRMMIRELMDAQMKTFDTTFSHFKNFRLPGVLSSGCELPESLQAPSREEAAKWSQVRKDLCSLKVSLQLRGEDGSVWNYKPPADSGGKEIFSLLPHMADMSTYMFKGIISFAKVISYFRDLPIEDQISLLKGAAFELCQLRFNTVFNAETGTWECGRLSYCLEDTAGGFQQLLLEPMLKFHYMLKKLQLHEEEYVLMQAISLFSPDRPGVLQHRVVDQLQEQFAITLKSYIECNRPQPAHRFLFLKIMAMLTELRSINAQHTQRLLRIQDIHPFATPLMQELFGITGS

[4] = Binding affinity to potassium channel IKr
[5] = molecular target: T2, PXR (nuclear receptor subfamily 1 group I member 2) (Homo sapiens, UniProt O75469); assay: Inhibition of human PXR induction at 10 uM
T2 sequence (O75469 whole entry): T1 sequence (O75469 whole entry)
In short: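 Human PXR induction measured at 10 µM compound, expressed as % of maximal induction.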

Substance-P receptor [6] = molecular target: T3, Substance-P receptor (Homo sapiens, UniProt P25103); assay: Displacement of [125I]substance P from human NK1 receptor expressed in CHO cells in presence of 50% human serum; format: cell-based
T3 sequence (P25103 whole entry): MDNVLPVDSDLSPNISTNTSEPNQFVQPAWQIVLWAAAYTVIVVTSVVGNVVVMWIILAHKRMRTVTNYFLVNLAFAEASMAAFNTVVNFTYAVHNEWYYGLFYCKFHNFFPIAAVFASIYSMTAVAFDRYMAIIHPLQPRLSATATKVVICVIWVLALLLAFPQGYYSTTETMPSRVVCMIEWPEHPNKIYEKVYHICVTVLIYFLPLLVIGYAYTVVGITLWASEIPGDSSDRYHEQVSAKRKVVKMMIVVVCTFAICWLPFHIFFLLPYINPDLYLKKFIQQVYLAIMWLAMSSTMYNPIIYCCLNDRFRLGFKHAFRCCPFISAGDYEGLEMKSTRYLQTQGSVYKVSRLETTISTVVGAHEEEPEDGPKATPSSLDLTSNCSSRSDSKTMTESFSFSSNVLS
In short: (§2)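 Radioligand binding: [125I]substance P displaced from human NK1 receptor expressed in CHO cells; IC50 determined. Also run with 50% serum added (human, dog, rhesus, rat or gerbil) to measure the serum shift.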

Substance-P receptor [7] = molecular target: T3, Substance-P receptor; assay: Displacement of [125I]substance P from human NK1 receptor expressed in CHO cells; format: cell-based; in short: as §2
[8] = Binding affinity to calcium channel
In short: (§3)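 Ion channel binding assay; IC50 values calculated for sodium channel and for calcium channel (Dlz site).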

Substance-P receptor [9] = molecular target: T3, Substance-P receptor; assay: Antagonist activity at human recombinant NK1 receptor expressed in CHO cells assessed as remaining substance P level at 100 nM after 30 mins by [H3]-inositol phosphate release assay; format: functional, cell-based
In short: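 CHO cells with recombinant human NK1 receptor, 2.5 × 10⁴ per well, plated overnight, then prelabelled overnight at 37 °C with [3H]-myo-inositol (10–25 Ci/mmol) in inositol-free medium with 0.02% BSA. LiCl 10 mM in HEPES-buffered inositol-free DMEM, 15 min. Antagonist at 100 nM or DMSO for 30 min, then substance P for 30 min. Stopped with formic acid. [3H]-inositol phosphate captured on yttrium silicate SPA beads, 2 h. Reported as % substance P response remaining.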

[10] = Binding affinity to sodium channel; in short: as §3
Meriones unguiculatus [11] = assay: Inhibition of GR-73632-induced foot tapping in Mongolian gerbil at 1 mg/kg after 1 hr; format: functional; in short: as §1

SMILES	inhibition in vivo at 3 mg/kg (Meriones unguiculatus [1]) [%]	ED50 (Meriones unguiculatus [2]) [mg/kg]	IC50 [3] [nM]	IC50 [4] [nM]	Emax at 10 µM [5] [%]	IC50 (Substance-P receptor [6]) [nM]	IC50 (Substance-P receptor [7]) [nM]	IC50 [8] [nM]	Activity (Substance-P receptor [9]) [%]	IC50 [10] [nM]	inhibition in vivo at 1 mg/kg (Meriones unguiculatus [11]) [%]
CC[C@]1(O)C[C@H]2[C@H]3[C@H](c4ccc(F)cc4)[C@@H](O[C@H](C)c4cc(C(F)(F)F)cc(C(F)(F)F)c4)CN3C(=O)[C@H]2C1	100	0.06	3300	1770	51	1.7	0.16	8420	4		
C[C@@H](O[C@H]1CN2C(=O)[C@H]3C[C@H](O)C[C@H]3[C@H]2[C@@H]1c1ccc(F)cc1)c1cc(C(F)(F)F)cc(C(F)(F)F)c1						1.7	0.08		35		
C[C@@H](O[C@H]1CN2C(=O)C3CNCC3[C@H]2[C@@H]1c1ccc(F)cc1)c1cc(C(F)(F)F)cc(C(F)(F)F)c1 (stereo in doubt; 6b) [FIRST ELUDED ISOMER]	12			2710		3.2	0.31	310			
C[C@@H](O[C@H]1CN2C(=O)C3CNCC3[C@H]2[C@@H]1c1ccc(F)cc1)c1cc(C(F)(F)F)cc(C(F)(F)F)c1 (stereo in doubt; 6b)									60		
C[C@@H](O[C@H]1CN2C(=O)[C@@H]3C[C@H](N)C[C@@H]3[C@H]2[C@@H]1c1ccc(F)cc1)c1cc(C(F)(F)F)cc(C(F)(F)F)c1						47	1.5		93		
C[C@@H](O[C@H]1CN2C(=O)[C@H]3C[C@H](NCc4ccccc4)C[C@H]3[C@H]2[C@@H]1c1ccc(F)cc1)c1cc(C(F)(F)F)cc(C(F)(F)F)c1	94		> 25000	300	0	1.3	0.14	210	4	210	
C[C@@H](O[C@H]1CN2C(=O)CC[C@H]2[C@@H]1c1ccc(F)cc1)c1cc(C(F)(F)F)cc(C(F)(F)F)c1	100	0.2	4800	5700	50			1580	88	1750	
C[C@@H](O[C@H]1CN2C(=O)C3CNCC3[C@H]2[C@@H]1c1ccc(F)cc1)c1cc(C(F)(F)F)cc(C(F)(F)F)c1 (single isomer, unassigned) [FIRST ELUDED ISOMER]						15	1.5				
C[C@@H](O[C@H]1CN2C(=O)[C@@H]3C[C@H](NCc4ccccc4)C[C@@H]3[C@H]2[C@@H]1c1ccc(F)cc1)c1cc(C(F)(F)F)cc(C(F)(F)F)c1						13	1.2		94		
C[C@@H](O[C@H]1CN2C(=O)C3CN(C4=CC(=O)CC4)CC3[C@H]2[C@@H]1c1ccc(F)cc1)c1cc(C(F)(F)F)cc(C(F)(F)F)c1 (single isomer, unassigned)									11		
C[C@@H](O[C@H]1CN2C(=O)[C@H]3C[C@@H](NCc4ccccc4)C[C@H]3[C@H]2[C@@H]1c1ccc(F)cc1)c1cc(C(F)(F)F)cc(C(F)(F)F)c1	100	0.47	> 25000	280	0	1.8	0.17	140	2		
C[C@@H](O[C@H]1CN2C(=O)C3CN(C4=CC(=O)CC4)CC3[C@H]2[C@@H]1c1ccc(F)cc1)c1cc(C(F)(F)F)cc(C(F)(F)F)c1 (single isomer, unassigned) [FIRST ELUDED ISOMER]	32			1430		1.9	0.17	8810			
C[C@@H](O[C@H]1CN2C(=O)[C@@H]3C[C@@H](NCc4ccccc4)C[C@@H]3[C@H]2[C@@H]1c1ccc(F)cc1)c1cc(C(F)(F)F)cc(C(F)(F)F)c1	6					2.3	0.14		58		81
C[C@@H](O[C@H]1CN2C(=O)C3CN(C4=CC(=O)CC4)CC3[C@H]2[C@@H]1c1ccc(F)cc1)c1cc(C(F)(F)F)cc(C(F)(F)F)c1 (stereo in doubt; 18b)									7		
C[C@@H](O[C@H]1CN2C(=O)C(N)C[C@H]2[C@@H]1c1ccc(F)cc1)c1cc(C(F)(F)F)cc(C(F)(F)F)c1 (some centres undefined)	100	0.61	> 25000	6500	7			210	59	240	
C[C@@H](O[C@H]1CN2C(=O)CC(N)[C@H]2[C@@H]1c1ccc(F)cc1)c1cc(C(F)(F)F)cc(C(F)(F)F)c1 (some centres undefined)	100	0.92	> 25000	9500	1			1880	75	7720	
CC[C@@]1(O)C[C@H]2[C@H]3[C@H](c4ccc(F)cc4)[C@@H](O[C@H](C)c4cc(C(F)(F)F)cc(C(F)(F)F)c4)CN3C(=O)[C@H]2C1						2.3	0.21		31		
C[C@@H](O[C@H]1CN2C(=O)[C@H]3C[C@](C)(O)C[C@H]3[C@H]2[C@@H]1c1ccc(F)cc1)c1cc(C(F)(F)F)cc(C(F)(F)F)c1						1.2	0.066		24		
C[C@@H](O[C@H]1CN2C(=O)C3CNCC3[C@H]2[C@@H]1c1ccc(F)cc1)c1cc(C(F)(F)F)cc(C(F)(F)F)c1 (single isomer, unassigned)									46		
C[C@@H](O[C@H]1CN2C(=O)[C@H]3C[C@H](N)C[C@H]3[C@H]2[C@@H]1c1ccc(F)cc1)c1cc(C(F)(F)F)cc(C(F)(F)F)c1	100	1.33	> 25000	1730	0	1	0.11	590	10	520	
C[C@@H](O[C@H]1CN2C(=O)[C@H]3C[C@@H](N)C[C@H]3[C@H]2[C@@H]1c1ccc(F)cc1)c1cc(C(F)(F)F)cc(C(F)(F)F)c1	91		> 25000	990	0	1	0.09	1230	6	710	
CC(O[C@H]1CN2C(=O)[C@@H]3CC(N)C[C@@H]3[C@H]2[C@@H]1c1ccc(F)cc1)c1cc(C(F)(F)F)cc(C(F)(F)F)c1 (single isomer, unassigned)						13	0.66		61		
